Assay results taken from ChEMBL document CHEMBL2046419, “Antibacterial anthraquinone derivatives from a sea anemone-derived fungus Nigrospora sp” (J Nat Prod, 2012).
In brackets after ≈: the same amount, converted by molar mass.

What was measured:
Bacillus subtilis = assay: Antibacterial activity against Bacillus subtilis ATCC 6633 after 24 hrs by serial dilution technique; type: functional; conditions: ATCC 6633, 24 h
Bacillus cereus [1] = assay: Antibacterial activity against Bacillus cereus ACCC 11077 after 24 hrs by serial dilution technique; type: functional; conditions: ACCC 11077, 24 h
Micrococcus luteus = assay: Antibacterial activity against Micrococcus luteus ATCC 49732 after 24 hrs by serial dilution technique; type: functional; conditions: ATCC 49732, 24 h
Staphylococcus aureus = assay: Antibacterial activity against Staphylococcus aureus ATCC 27154 after 24 hrs by serial dilution technique; type: functional; conditions: ATCC 27154, 24 h
Micrococcus = assay: Antibacterial activity against Micrococcus tetragenus ATCC 13623 after 24 hrs by serial dilution technique; type: functional; conditions: ATCC 13623, 24 h
Escherichia coli = assay: Antibacterial activity against Escherichia coli ATCC 25922 after 24 hrs by serial dilution technique; type: functional; conditions: ATCC 25922, 24 h
Vibrio anguillarum = assay: Antibacterial activity against Vibrio anguillarum ATCC 19019 after 24 hrs by serial dilution technique; type: functional; conditions: ATCC 19019, 24 h
Vibrio parahaemolyticus = assay: Antibacterial activity against Vibrio parahaemolyticus ATCC 17802 after 24 hrs by serial dilution technique; type: functional; conditions: ATCC 17802, 24 h
Staphylococcus albus = assay: Antibacterial activity against Staphylococcus albus ATCC 8799 after 24 hrs by serial dilution technique; conditions: ATCC 8799, 24 h
A549 = assay: Cytotoxicity against human A549 cells by MTT assay; type: functional, cell-based
How it was run: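 A549 human lung cancer cells, MTT read-out, mitomycin as positive control; IC50 reported in μM.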

Bacillus cereus [2] = assay: Ratio of ciprofloxacin MIC to compound MIC for Bacillus cereus ACCC 11077; type: functional

| SMILES | MIC (Bacillus subtilis) [µM] | MIC (Bacillus cereus [1]) [µM] | MIC (Micrococcus luteus) [µM] | MIC (Staphylococcus aureus) [µM] | MIC (Micrococcus) [µM] | MIC (Escherichia coli) [µM] | MIC (Vibrio anguillarum) [µM] | MIC (Vibrio parahaemolyticus) [µM] | MIC (Staphylococcus albus) [µM] | IC50 (A549) [µM] | Ratio (Bacillus cereus [2]) |
| --- | --- | --- | --- | --- | --- | --- | --- | --- | --- | --- | --- |
| COc1cc(O)c2c(c1OC(C)=O)C(=O)c1cc(C)ccc1C2=O | > 200 | > 200 | > 200 | > 200 | > 200 | > 200 | > 200 | > 200 | > 200 | – | – |
| CO[C@@]12[C@H](COC(N)=O)C3=C(C(=O)C(C)=C(N)C3=O)N1C[C@@H]1N[C@@H]12 [MITOMYCIN] | – | – | – | – | – | – | – | – | – | 3 | – |
| COc1cc(O)c2c(c1OC(C)=O)C(=O)c1cc(C)c(OC(C)=O)cc1C2=O | > 200 | > 200 | 200 (≈ 76.9 µg/mL) | > 200 | 200 (≈ 76.9 µg/mL) | > 200 | > 200 | > 200 | > 200 | – | – |
| COC1=CC(=O)c2c(O)c3c(c(O)c2C1=O)C[C@](C)(O)[C@H](OC(C)=O)[C@H]3O | > 200 | 3.12 (≈ 1.18 µg/mL) | > 200 | > 200 | 3.12 (≈ 1.18 µg/mL) | > 200 | > 200 | > 200 | > 200 | 2.72 | – |
| COc1cc(O)c2c(c1O)C(=O)C1=C(C[C@@H](O)[C@@](C)(O)C1)C2=O | 3.12 (≈ 0.999 µg/mL) | 3.12 (≈ 0.999 µg/mL) | 200 (≈ 64.1 µg/mL) | 3.12 (≈ 0.999 µg/mL) | 3.12 (≈ 0.999 µg/mL) | 1.56 (≈ 0.5 µg/mL) | 3.12 (≈ 0.999 µg/mL) | 3.12 (≈ 0.999 µg/mL) | 3.12 (≈ 0.999 µg/mL) | – | – |
| O=C(O)c1cn(C2CC2)c2cc(N3CCNCC3)c(F)cc2c1=O [CIPROFLOXACIN] | 0.312 (≈ 0.103 µg/mL) | 1.25 (≈ 0.414 µg/mL) | 2.5 (≈ 0.828 µg/mL) | 0.156 (≈ 0.0517 µg/mL) | 0.039 (≈ 0.0129 µg/mL) | 0.156 (≈ 0.0517 µg/mL) | 0.078 (≈ 0.0258 µg/mL) | 0.078 (≈ 0.0258 µg/mL) | 0.312 (≈ 0.103 µg/mL) | – | – |
| COC1=CC(=O)c2cc3c(c(O)c2C1=O)C[C@](C)(O)[C@H](O)[C@H]3O | 0.625 (≈ 0.2 µg/mL) | 10 (≈ 3.2 µg/mL) | 20 (≈ 6.41 µg/mL) | 2.5 (≈ 0.801 µg/mL) | 1.25 (≈ 0.4 µg/mL) | 2.5 (≈ 0.801 µg/mL) | 2.5 (≈ 0.801 µg/mL) | 1.25 (≈ 0.4 µg/mL) | 5 (≈ 1.6 µg/mL) | 4.56 | – |
| COc1cc(O)c2c(c1O)[C@H](OC)[C@H]1C[C@](C)(O)[C@H](O)C[C@H]1C2=O | > 100 | 50 (≈ 16.9 µg/mL) | > 100 | 1.56 (≈ 0.528 µg/mL) | 0.78 (≈ 0.264 µg/mL) | 0.78 (≈ 0.264 µg/mL) | 25 (≈ 8.46 µg/mL) | 25 (≈ 8.46 µg/mL) | > 100 | > 50 | – |
| COc1cc(O)c2c(c1OC(C)=O)C(=O)c1cc(C)c(O)cc1C2=O | > 200 | > 200 | > 200 | 100 (≈ 34.2 µg/mL) | > 200 | > 200 | > 200 | > 200 | 100 (≈ 34.2 µg/mL) | – | – |
| COC1=CC(=O)c2c(cc3c(c2O)C[C@@H](O)[C@@](C)(O)C3)C1=O [NIGROSPORIN B] | 0.312 (≈ 0.0949 µg/mL) | 0.312 (≈ 0.0949 µg/mL) | 10 (≈ 3.04 µg/mL) | 1.25 (≈ 0.38 µg/mL) | 0.625 (≈ 0.19 µg/mL) | 1.25 (≈ 0.38 µg/mL) | 1.25 (≈ 0.38 µg/mL) | 0.625 (≈ 0.19 µg/mL) | 2.5 (≈ 0.761 µg/mL) | 3.32 | – |
| COc1cc(OC(C)=O)c2c(c1OC(C)=O)C(=O)c1cc(C)c(OC(C)=O)cc1C2=O | 35 (≈ 14.9 µg/mL) | 140 (≈ 59.7 µg/mL) | 140 (≈ 59.7 µg/mL) | > 140 | > 140 | > 140 | 140 (≈ 59.7 µg/mL) | > 140 | 70 (≈ 29.8 µg/mL) | > 50 | – |
| COC1=CC(=O)c2c(O)c3c(c(O)c2C1=O)C[C@](C)(O)[C@H](O)[C@H]3O [BOSTRYCIN] | 3.12 (≈ 1.05 µg/mL) | 3.12 (≈ 1.05 µg/mL) | 100 (≈ 33.6 µg/mL) | 1.56 (≈ 0.525 µg/mL) | 3.12 (≈ 1.05 µg/mL) | 1.56 (≈ 0.525 µg/mL) | 0.39 (≈ 0.131 µg/mL) | 3.12 (≈ 1.05 µg/mL) | 3.12 (≈ 1.05 µg/mL) | – | – |
| COc1cc(OC(C)=O)c2c(c1OC(C)=O)C(=O)c1cc(C)c(O)cc1C2=O | 5 (≈ 1.92 µg/mL) | 37.5 (≈ 14.4 µg/mL) | > 150 | > 150 | 9.4 (≈ 3.61 µg/mL) | > 150 | 4.7 (≈ 1.81 µg/mL) | 75 (≈ 28.8 µg/mL) | > 150 | – | – |
| COc1cc(O)c2c(c1O)C(=O)c1cc(C)c(O)cc1C2=O | > 200 | > 200 | > 200 | > 200 | > 200 | > 200 | > 200 | > 200 | > 200 | > 50 | – |
| COc1cc(O)c2c(c1O)C(=O)c1cc(C)c(OC(C)=O)cc1C2=O | 12.5 (≈ 4.28 µg/mL) | 50 (≈ 17.1 µg/mL) | > 200 | > 200 | > 200 | > 200 | > 200 | > 200 | > 200 | – | – |
| COC1=CC(=O)c2c(O)c3c(c(O)c2C1=O)C[C@](C)(O)[C@H](OC(C)=O)C3 | 0.78 (≈ 0.283 µg/mL) | 0.0488 (≈ 0.0177 µg/mL) | 100 (≈ 36.2 µg/mL) | > 200 | 0.195 (≈ 0.0707 µg/mL) | > 200 | 0.0975 (≈ 0.0353 µg/mL) | 0.78 (≈ 0.283 µg/mL) | 200 (≈ 72.5 µg/mL) | 5.25 | 25 |
| COc1cc(OC(C)=O)c2c(c1O)C(=O)c1cc(C)c(OC(C)=O)cc1C2=O | 50 (≈ 19.2 µg/mL) | > 200 | > 200 | > 200 | > 200 | > 200 | > 200 | > 200 | 50 (≈ 19.2 µg/mL) | – | – |
| COc1cc(O)c2c(c1O)C(=O)c1cc(C)ccc1C2=O [AUSTROCORTIRUBIN] | > 200 | > 200 | > 200 | > 200 | > 200 | > 200 | > 200 | > 200 | > 200 | > 50 | – |
| COc1cc(O)c2c(c1O)[C@H](O)[C@H]1C[C@](C)(O)[C@H](O)C[C@@H]1C2=O | 12.5 (≈ 4.05 µg/mL) | 12.5 (≈ 4.05 µg/mL) | 25 (≈ 8.11 µg/mL) | 25 (≈ 8.11 µg/mL) | 1.56 (≈ 0.506 µg/mL) | 6.25 (≈ 2.03 µg/mL) | 1.56 (≈ 0.506 µg/mL) | 12.5 (≈ 4.05 µg/mL) | > 100 | > 50 | – |
| COc1cc(O)c2c(c1O)[C@H](O)[C@H]1C[C@](C)(O)[C@H](O)[C@@H](O)[C@@H]1C2=O [9ALPHA-HYDROXYHALOROSELLINIA A] | 12.5 (≈ 4.25 µg/mL) | 12.5 (≈ 4.25 µg/mL) | > 100 | 0.78 (≈ 0.265 µg/mL) | 3.12 (≈ 1.06 µg/mL) | 1.56 (≈ 0.531 µg/mL) | 3.12 (≈ 1.06 µg/mL) | 3.12 (≈ 1.06 µg/mL) | > 100 | 41.5 | – |
| COc1cc(OC(C)=O)c2c(c1O)C(=O)c1cc(C)c(O)cc1C2=O | > 200 | > 200 | > 200 | > 200 | > 200 | > 200 | > 200 | > 200 | > 200 | – | – |
